Broadly, the ΔTm is the shift of the melting midpoint relative to a reference. As a reminder, the IC50 is the concentration needed to halve the response being measured. High values mean weaker potency, low ones greater potency.

Experimental findings from ChEMBL document CHEMBL1132143, “Effect of A-ring modifications on the DNA-binding behavior and cytotoxicity of pyrrolo[2,1-c][1,4]benzodiazepines” (J Med Chem, 1999) are described below.

Some results are limits rather than exact numbers.

Experiment [1] deals with Calf thymus DNA. In words: Tested for thermal denaturation against CT-DNA at 0 hours. The experiment is classed as nucleic-acid assay. To be noted: Bos taurus. In a few lines: (§1)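 CT-DNA (42% G+C) at 100 μM in DNA phosphate with compound at 20 μM (5:1 ratio). Buffer pH 7.00, 10 mM sodium phosphate, 1 mM EDTA, ≤0.6% v/v MeOH. Incubated at 37.0 °C for the stated time. Melted at 1 °C/min from 45 to 98 °C, read at 260 nm. ΔTm is Tm with ligand minus free DNA Tm, MeOH-corrected; mean ± SD of ≥3 runs.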

For the next experiment, the system named is CH1. In words: Tested for cytotoxicity against CH1 human ovarian cells. The experiment is classed as functional, cell-based. In a few lines: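 CH1 human ovarian monolayer, plated day 0 at 100–200 cells per T25 flask in Dulbecco's medium with 10% fetal calf serum and allowed to attach overnight. Compound added day 1 and left continuously at 37 °C. Colonies fixed day 9 in EtOH, stained with methylene blue and counted. IC50 is 50% inhibition versus solvent controls. Range 10^-4–10^-11 M, 10-fold steps.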

Experiment [2] concerns Calf thymus DNA. In words: Tested for thermal denaturation against CT-DNA at 18 hours. The settings on record: Bos taurus.
Experiment [3] can be described thus: Tested for cytotoxicity against ADJ/PC6 plasmacytoma. The experiment is classed as functional, cell-based, Mus musculus. In a few lines:
(§2)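 ADJ/PC6 mouse plasmacytoma grown in suspension. Seeded day 0 at 3–5 × 10^4 cells/mL in Dulbecco's medium with 20% horse serum. Log-phase confirmed day 1, then compound added for 72 h at 37 °C. Cells counted day 4 by Coulter counter. IC50 is the dose giving 50% growth inhibition versus solvent controls. Screened 10^-4–10^-11 M in 10-fold steps, <0.05% v/v DMSO.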

The test system of experiment [4] is Calf thymus DNA. In words: Tested for thermal denaturation against CT-DNA at 4 hours. In kind it is nucleic-acid assay. The settings on record: Bos taurus. The essentials: as §1
Experiment [5] has as its system L1210. The experiment can be described thus: Tested for cytotoxicity against L1210 Leukemia cell. In kind it is functional, cell-based. The settings on record: Mus musculus. The essentials:
(§3)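 L1210 mouse leukemia grown in suspension. Seeded day 0 at 10^4 cells/mL in RPMI 1640 with 10% horse serum. Log phase checked day 1, then compound added for 48 h at 37 °C. Cells counted day 3 by Coulter counter. IC50 is 50% growth inhibition versus solvent-treated controls. Dose range 10^-4–10^-11 M in 10-fold steps, <0.05% v/v DMSO.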

Experiment [6] in a line: Tested for cytotoxicity against ADJ/PC6 mouse plasmacytoma. The experiment is classed as functional, cell-based. The essentials:
as §2

Experiment [7] deals with Calf thymus DNA. The experiment can be described thus: Tested for thermal denaturation against CT-DNA. The settings on record: Bos taurus.
The subject of experiment [8] is L1210. The experiment can be described thus: Tested for cytotoxicity against L1210 mouse Leukemia cell. In kind it is functional, cell-based. The essentials:
as §3

For the compound `O=C1c2ccccc2N=C[C@@H]2CCCN12`, the values for the ΔTm in the experiment on Calf thymus DNA [1], in the experiment with Calf thymus DNA [2] and in the experiment with Calf thymus DNA [4] were 0.3 °C, 0.6 °C and 0.4 °C, respectively. For the same compound, the figures for the IC50 (with CH1; in experiment [3]; in the experiment on L1210 [5]) were 42000 nM, 38000 nM and over 100000 nM, respectively.

As for `COc1cc2c(cc1OCc1ccccc1)N=C[C@@H]1CCCN1C2=O`, the ΔTm worked out at 0.2 °C with Calf thymus DNA [1], 0.4 °C in the experiment with Calf thymus DNA [2] and 0.4 °C with Calf thymus DNA [4]. The IC50 in the experiment on CH1 was determined as 1000 nM; in experiment [3], 370 nM; in the experiment on L1210 [5], 3000 nM.

`COC(=O)c1c2c(nn1C)C(=O)N1CCC[C@H]1C=N2`: the ΔTm was 0.2 °C with Calf thymus DNA [1], 0.5 °C with Calf thymus DNA [7] and 0.3 °C with Calf thymus DNA [4]. For the same compound, the half-inhibitory concentration (IC50) was over 50000 nM in experiment [6], over 100000 nM in the experiment on CH1 and 35000 nM with L1210 [8].

For the compound `CO[C@H]1Nc2nccnc2C(=O)N2CCC[C@@H]12`, the ΔTm in the experiment with Calf thymus DNA [1] was 0.3 °C; in the experiment with Calf thymus DNA [7], 0.7 °C; in the experiment with Calf thymus DNA [4], 0.6 °C. This compound gave an IC50 with CH1 of 17000 nM.

On to `COc1cc2c(cc1O)C(=O)N1CCC[C@H]1C=N2`, for which the values for the ΔTm in the experiment with Calf thymus DNA [1], in the experiment with Calf thymus DNA [2] and with Calf thymus DNA [4] were 0.3 °C, 0.6 °C and 0.5 °C, respectively. Besides, the IC50 was 200 nM in the experiment on CH1, 2700 nM in experiment [3] and 2700 nM in the experiment on L1210 [5].

Turning to `O=C1c2cc3c(cc2N=C[C@@H]2CCCN12)OCO3`, the ΔTm in the experiment with Calf thymus DNA [1] turned out to be 0.1 °C; in the experiment on Calf thymus DNA [2], 0.4 °C; in the experiment on Calf thymus DNA [4] it was 0.2 °C. In addition, the 50% inhibitory concentration (IC50) turned out to be 260 nM in the experiment with CH1, 1900 nM in [3] and 1500 nM in the experiment with L1210 [5].

Regarding `COc1cc2c(cc1NC(=O)OCc1ccccc1)N=C[C@@H]1CCCN1C2=O`, the ΔTm in the experiment on Calf thymus DNA [1] came out at 0.1 °C; with Calf thymus DNA [7] it was 0.4 °C; in the experiment on Calf thymus DNA [4], 0.2 °C. For the same compound, the figures for the IC50 (in experiment [6]; with CH1; in the experiment with L1210 [8]) were 3200 nM, 1800 nM and 4500 nM, respectively.

`COc1nc(OC)c2c(n1)C(=O)N1CCC[C@H]1C=N2`: the results for the ΔTm in the experiment on Calf thymus DNA [1], in the experiment on Calf thymus DNA [7] and in the experiment on Calf thymus DNA [4] were 0.1 °C, 0.3 °C and 0.2 °C, respectively. For the same compound, in the experiment on L1210 [8], the IC50 was determined as 42000 nM.

In the case of `COc1cc2c(cc1O)N=C[C@@H]1CCCN1C2=O`, the ΔTm was 0.3 °C in the experiment on Calf thymus DNA [1] and 0.5 °C in the experiment on Calf thymus DNA [4]. The IC50 with CH1 is 100 nM; in experiment [3] it was 330 nM.

Take `C/C=C1\C[C@H]2C=Nc3cc(O)c(OC)cc3C(=O)N2C1`: the ΔTm with Calf thymus DNA [1] was determined as 1 °C; with Calf thymus DNA [2], 2.6 °C; in the experiment on Calf thymus DNA [4], 2.4 °C. Besides, the IC50 with CH1 was 0.13 nM; in experiment [3] it was 1.8 nM; with L1210 [5] it was 3.7 nM.

Consider `CO[C@H]1Nc2ncccc2C(=O)N2CCC[C@@H]12`, for which the ΔTm in the experiment with Calf thymus DNA [1] was 0.3 °C; in the experiment on Calf thymus DNA [7] it was 0.5 °C; in the experiment with Calf thymus DNA [4] it was 0.5 °C. The results for the IC50 (in experiment [6]; in the experiment on CH1; in the experiment with L1210 [8]) were over 50000 nM, 43000 nM and 13000 nM, respectively.

Consider `COc1cc2c(cc1OCCCOCc1ccccc1)N=C[C@@H]1CCCN1C2=O`, for which the ΔTm in the experiment on Calf thymus DNA [1] came to 0.2 °C; in the experiment with Calf thymus DNA [2], 0.6 °C; with Calf thymus DNA [4] it was 0.4 °C. The results for the IC50 (in the experiment with CH1; in [3]; with L1210 [5]) were 290 nM, 2300 nM and 2400 nM, respectively.

With `CCCCOC1CC[C@H]2C=Nc3cc(O)c(OC)cc3C(=O)N12` (some centres undefined), the results for the ΔTm in the experiment with Calf thymus DNA [1], with Calf thymus DNA [2] and in the experiment on Calf thymus DNA [4] were 0.5 °C, 0.8 °C and 0.6 °C, respectively. Besides, the IC50 with CH1 was 430 nM; in experiment [3], 1300 nM; with L1210 [5], 2700 nM.

`COC1Nc2c(ccc(C)c2O)C(=O)N2C=C(/C=C/C(N)=O)C[C@@H]12` (some centres undefined): the ΔTm in the experiment with Calf thymus DNA [1] is 9.4 °C; in the experiment with Calf thymus DNA [2], 13 °C; in the experiment on Calf thymus DNA [4] it was 11.2 °C. The IC50 in [6] came out at 2.8 nM; with CH1 it was 320 nM; in the experiment with L1210 [8], 22 nM.

Turning to `O=C1c2cc3c(cc2N=C[C@@H]2CCCN12)OCCO3`, the ΔTm was 0.1 °C with Calf thymus DNA [1], 0.5 °C in the experiment with Calf thymus DNA [2] and 0.3 °C with Calf thymus DNA [4]. The IC50 in the experiment on CH1 turned out to be 460 nM; in experiment [3], 3400 nM; in the experiment with L1210 [5] it was 2700 nM.

With `CO[C@@H]1Nc2ncccc2C(=O)N2CCC[C@@H]12`, the figures for the ΔTm with Calf thymus DNA [1], in the experiment on Calf thymus DNA [7] and in the experiment on Calf thymus DNA [4] were 0.3 °C, 0.5 °C and 0.5 °C, respectively. Further, the IC50 is over 50000 nM in [6], 43000 nM with CH1 and 13000 nM in the experiment on L1210 [8].

Take `COC(=O)CCOc1cc2c(cc1OC)C(=O)N1CCC[C@H]1C=N2`: the ΔTm in the experiment with Calf thymus DNA [1] stood at 0.3 °C; with Calf thymus DNA [2], 0.6 °C; in the experiment on Calf thymus DNA [4], 0.5 °C. In the experiment with CH1, this compound had an IC50 of 4400 nM.
